Measured values reported in ChEMBL document CHEMBL2375351, “Degradation of MAC13243 and studies of the interaction of resulting thiourea compounds with the lipoprotein targeting chaperone LolA” (Bioorg Med Chem Lett, 2013).
≈ marks a conversion by molar mass, not a printed value. Calls of active or inactive are those of the source. No cut-off for these calls is given here.

Columns and labels:
Escherichia coli [1] = assay: Antibacterial activity against Escherichia coli EB2120 conditional lolA strain with lolA deletion and complementing copy placed at araBAD locus at 1 to 256 ug/mL after 18 hrs in presence of 0.00002 to 0.2% of arabinose; format: functional, organism-based
Procedure, shortened: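 Conditional lolA strain EB2120 (chromosomal lolA deleted, complementing copy at araBAD under arabinose control), grown to OD600 ~0.4–0.5. […] Fold sensitization is the MIC under LolA depletion relative to the fully complemented 0.2% arabinose condition.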

Escherichia coli [2] = assay: Antibacterial activity against Escherichia coli MG1655 overexpressing lolA assessed as growth inhibition after 16 hrs; format: functional; conditions: MG1655, 16 h
Pseudomonas aeruginosa = assay: Antibacterial activity against Pseudomonas aeruginosa PAO1 assessed as growth inhibition after 16 hrs; format: functional; conditions: PAO1, 16 h
Procedure, shortened: (§1)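 Broth microdilution in liquid LB with B. subtilis 168 or P. aeruginosa PAO1. Overnight cultures were diluted 1:100, grown to OD600 0.4, then diluted 1:100,000 into serially diluted compound (1–256 µg/mL). Plates were incubated 16 h at 37 °C, static, except B. subtilis, which was shaken at 250 rpm. MIC is the lowest concentration giving OD600 below 0.05.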

Bacillus subtilis = assay: Antibacterial activity against Bacillus subtilis 168 assessed as growth inhibition after 16 hrs; format: functional; conditions: subsp. subtilis str. 168, 16 h; procedure, shortened: as §1
Escherichia coli [3] = assay: Potency index, ratio of MAC13243 MIC to compound MIC for Escherichia coli MG1655 overexpressing lolA; format: functional
Escherichia coli [4] = assay: Potency index, ratio of MIC for Escherichia coli EB2120 conditional lolA strain with lolA deletion and complementing copy placed at araBAD locus in presence of 0.2% arabinose to MIC in presence of 0.00002% of arabinose; format: functional
Escherichia coli [5] = assay: Potency index, ratio of MIC for Escherichia coli AG1 overexpressing lolA to MIC for lolA-deficient Escherichia coli AG1; format: functional
[6] = Binding affinity to recombinant Escherichia coli LolA by STDD NMR spectra analysis
Escherichia coli [7] = assay: Binding affinity to LolA in Escherichia coli EB68 assessed as change in cell shape from rod to sphere at 10 ug/mL measured every 1 hr for 4 hrs by phase contrast microscopic analysis
Procedure, shortened: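 E. coli EB68 (MG1655) was subcultured 1:100 into LB and grown to OD600 ~0.5, then washed once in fresh medium. Cells were resuspended in LB with compound at 10 µg/mL, placed on poly-lysine-treated slides and examined by phase contrast light microscopy at 1 h intervals for rod-to-sphere shape change.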

[8] = Binding affinity to Escherichia coli LolA
[9] = Half life of the compound in citrate buffer at pH 11 at 250 uM measured up to 48 hrs by reverse phase HPLC analysis; format: physicochemical
Procedure, shortened: (§2)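 Compound at 250 µM final was incubated in DMSO, H2O, 50 mM acetate buffer (pH 4) or 50 mM citrate buffer (pH 11). Samples were analysed over time by reverse phase C18 HPLC using a 10 min gradient of 0.1% TFA water to acetonitrile, with detection at 270 nm. Parent peak areas were plotted against time and fit to exponential decay.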

[10] = Half life of the compound in acetate buffer at pH 4 at 250 uM measured up to 48 hrs by reverse phase HPLC analysis; format: physicochemical; procedure, shortened: as §2
[11] = Half life of the compound in DMSO at 250 uM measured up to 48 hrs by reverse phase HPLC analysis; format: physicochemical; procedure, shortened: as §2
[12] = Half life of the compound in water at 250 uM measured up to 48 hrs by reverse phase HPLC analysis; format: physicochemical; procedure, shortened: as §2

For `COc1cc(Cc2cnc(N)nc2N)cc(OC)c1OC`, the Activity (Escherichia coli [1]) was “inactive”.
With `N=C(N)Sc1ccc(Cl)cc1` the MIC (Escherichia coli [2]) was > 256 mg/L, the MIC (Pseudomonas aeruginosa) was 64 mg/L (≈ 343 µM) and the MIC (Bacillus subtilis) was 4 mg/L (≈ 21.4 µM).
In the case of `N=C(N)SCc1ccc(Cl)cc1`, the Ratio (Escherichia coli [3]) is reported as 4, the MIC (Escherichia coli [2]) is reported as 2 mg/L (≈ 9.97 µM) and the MIC (Pseudomonas aeruginosa) is reported as 16 mg/L (≈ 79.7 µM). The Ratio (Escherichia coli [4]) was 32, the Ratio (Escherichia coli [5]) was 16 and the MIC (Bacillus subtilis) was > 256 mg/L. It also gave a Kd [6] of 150 µM.
In the case of `CN[C@@H]1[C@H](O)[C@H](NC)[C@H]2O[C@@]3(O)C(=O)C[C@@H](C)O[C@H]3O[C@@H]2[C@H]1O`, the Activity (Escherichia coli [1]) is reported as “inactive”.
With `N=C(N)c1ccc(Cl)cc1` the MIC (Escherichia coli [2]) was > 256 mg/L, the MIC (Pseudomonas aeruginosa) was 64 mg/L (≈ 414 µM) and the MIC (Bacillus subtilis) was 4 mg/L (≈ 25.9 µM).
With `N=C(N)OCc1ccc(Cl)cc1` the MIC (Escherichia coli [2]) was 32 mg/L (≈ 173 µM), the MIC (Pseudomonas aeruginosa) was 32 mg/L (≈ 173 µM) and the MIC (Bacillus subtilis) was > 256 mg/L.
With `C[C@@H]1O[C@@H]1P(=O)(O)O` [FOSFOMYCIN] the Ratio (Escherichia coli [4]) was 16.
In the case of `N=C(N)SCc1ccc(Br)cc1`, the MIC (Escherichia coli [2]) is reported as 4 mg/L (≈ 16.3 µM), the MIC (Pseudomonas aeruginosa) is reported as 16 mg/L (≈ 65.3 µM) and the MIC (Bacillus subtilis) is reported as > 256 mg/L.
In the case of `Oc1cc(Cl)ccc1Oc1ccc(Cl)cc1Cl`, the Activity (Escherichia coli [1]) is reported as “inactive”.
For `CC1(C)S[C@@H]2[C@H](NC(=O)[C@H](N)c3ccccc3)C(=O)N2[C@H]1C(=O)O`, the Activity (Escherichia coli [1]) was “inactive”.
For `N=C(N)SCc1ccc(I)cc1`, the MIC (Escherichia coli [2]) was 16 mg/L (≈ 54.8 µM), the MIC (Pseudomonas aeruginosa) was 32 mg/L (≈ 110 µM) and the MIC (Bacillus subtilis) was > 256 mg/L.
In the case of `N=C(N)SCc1ccc(F)cc1`, the MIC (Escherichia coli [2]) is reported as 16 mg/L (≈ 86.8 µM), the MIC (Pseudomonas aeruginosa) is reported as 16 mg/L (≈ 86.8 µM) and the MIC (Bacillus subtilis) is reported as > 256 mg/L.
Work on `N=C(N)SCc1ccc(Cl)c(Cl)c1` yielded an MIC (Escherichia coli [2]) of 2 mg/L (≈ 8.51 µM), an MIC (Pseudomonas aeruginosa) of 16 mg/L (≈ 68 µM) and a Ratio (Escherichia coli [4]) of 32. For the same molecule, the Ratio (Escherichia coli [5]) was 16, the MIC (Bacillus subtilis) was > 256 mg/L and the Kd [6] was 200 µM. The Activity (Escherichia coli [7]) was “Active”.
For `CCn1cc(C(=O)O)c(=O)c2cc(F)c(N3CCNCC3)cc21`, the Activity (Escherichia coli [1]) was “inactive”.
For `C/N=C(\NC)SCc1ccc(Cl)c(Cl)c1`, the MIC (Escherichia coli [2]) was 256 mg/L (≈ 973 µM), the MIC (Pseudomonas aeruginosa) was 256 mg/L (≈ 973 µM) and the MIC (Bacillus subtilis) was > 256 mg/L.
In the case of `N=C(N)SCCc1ccc(Cl)cc1`, the MIC (Escherichia coli [2]) is reported as > 256 mg/L, the MIC (Pseudomonas aeruginosa) is reported as 128 mg/L (≈ 596 µM) and the MIC (Bacillus subtilis) is reported as > 256 mg/L.
In the case of `N=C(N)SCc1ccc([N+](=O)[O-])cc1`, the MIC (Escherichia coli [2]) is reported as 32 mg/L (≈ 151 µM), the MIC (Pseudomonas aeruginosa) is reported as 64 mg/L (≈ 303 µM) and the MIC (Bacillus subtilis) is reported as > 256 mg/L.
With `COc1ccc(CSC(=N)N)cc1` the MIC (Escherichia coli [2]) was > 256 mg/L, the MIC (Pseudomonas aeruginosa) was 32 mg/L (≈ 163 µM) and the MIC (Bacillus subtilis) was > 256 mg/L.
With `N=C(N)SCc1cccc(Cl)c1` the MIC (Escherichia coli [2]) was 64 mg/L (≈ 319 µM), the MIC (Pseudomonas aeruginosa) was > 256 mg/L and the MIC (Bacillus subtilis) was > 256 mg/L.
For `N=C(N)SCCCc1ccc(Cl)cc1`, the MIC (Escherichia coli [2]) was > 256 mg/L, the MIC (Pseudomonas aeruginosa) was 128 mg/L (≈ 560 µM) and the MIC (Bacillus subtilis) was > 256 mg/L.
With `N=C(N)CSCc1ccc(Cl)cc1` the MIC (Escherichia coli [2]) was > 256 mg/L, the MIC (Pseudomonas aeruginosa) was 128 mg/L (≈ 596 µM) and the MIC (Bacillus subtilis) was > 256 mg/L.
For `N=C(N)SCc1ccccc1` [BENZYL CARBAMIMIDOTHIOATE], the MIC (Escherichia coli [2]) was 64 mg/L (≈ 385 µM), the MIC (Pseudomonas aeruginosa) was 32 mg/L (≈ 192 µM) and the MIC (Bacillus subtilis) was > 256 mg/L.
In the case of `CN(C)[C@@H]1C(O)=C(C(N)=O)C(=O)[C@@]2(O)C(O)=C3C(=O)c4c(O)cccc4[C@@](C)(O)[C@H]3C[C@@H]12`, the Activity (Escherichia coli [1]) is reported as “inactive”.
For `CO[C@H]1/C=C/O[C@@]2(C)Oc3c(C)c(O)c4c(O)c(c(/C=N/N5CCN(C)CC5)c(O)c4c3C2=O)NC(=O)/C(C)=C\C=C\[C@H](C)[C@H](O)[C@@H](C)[C@@H](O)[C@@H](C)[C@H](OC(C)=O)[C@@H]1C`, the Activity (Escherichia coli [1]) was “inactive”.
In the case of `N=C(N)CCc1ccc(Cl)cc1`, the MIC (Escherichia coli [2]) is reported as > 256 mg/L, the MIC (Pseudomonas aeruginosa) is reported as 128 mg/L (≈ 701 µM) and the MIC (Bacillus subtilis) is reported as > 256 mg/L.
For `N=C(N)SCc1ccc(Cl)cc1Cl`, the MIC (Escherichia coli [2]) was 1 mg/L (≈ 4.25 µM), the MIC (Pseudomonas aeruginosa) was 32 mg/L (≈ 136 µM) and the MIC (Bacillus subtilis) was > 256 mg/L.
For `N=C(N)NCc1ccc(Cl)cc1`, the MIC (Escherichia coli [2]) was 256 mg/L (≈ 1390 µM), the MIC (Pseudomonas aeruginosa) was 128 mg/L (≈ 697 µM) and the MIC (Bacillus subtilis) was > 256 mg/L.
With `N=C(N)SCc1ccccc1Cl` the MIC (Escherichia coli [2]) was 16 mg/L (≈ 79.7 µM), the MIC (Pseudomonas aeruginosa) was 64 mg/L (≈ 319 µM) and the MIC (Bacillus subtilis) was > 256 mg/L.
With `COc1ccc(CCN2CN=C(SCc3ccc(Cl)cc3)NC2)cc1OC` the Kd [8] was 8 µM, the MIC (Escherichia coli [2]) was 8 mg/L (≈ 19.7 µM) and the MIC (Pseudomonas aeruginosa) was 32 mg/L (≈ 78.8 µM). It also gave a half-life at 250 µM [9] of 59 h, a Ratio (Escherichia coli [4]) of 32 and a Ratio (Escherichia coli [5]) of 16. For the same molecule, the half-life at 250 µM [10] was 4 h, the MIC (Bacillus subtilis) was 256 mg/L (≈ 631 µM) and the half-life at 250 µM [11] was 257 h. The Activity (Escherichia coli [7]) was “Active” and the half-life at 250 µM [12] was 13 h.
With `COc1ccc(CCN)cc1OC` the MIC (Escherichia coli [2]) was > 256 mg/L.
